Converted amounts (≈) assume the structure as drawn.
Tests used:
Format in all cases: functional
MOLT-4 = experiment: Growth inhibition of human MOLT4 cells; settings: read-out: pTGI (converted)
Summary of the method: (§1)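 NCI 60-human-tumour-cell-line primary in vitro screen. Each compound was tested eight separate times across three concentration ranges with upper limits of 10⁻⁴, 10⁻⁵ and 10⁻⁶ M. Each range used five 10-fold dilutions. GI₅₀, TGI and LC₅₀ were calculated from the concentration-response curves for each cell line, and averaged mean-graph values were constructed from them.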

DLD-1 = experiment: Growth inhibition of human DLD1 cells; summary of the method: as §1
CAKI-1 = experiment: Growth inhibition of human Caki1 cells; summary of the method: as §1
SK-MEL-28 = experiment: Growth inhibition of human SK-MEL-28 cells; summary of the method: as §1
OVCAR-3 = experiment: Growth inhibition of human OVCAR-3 cells; summary of the method: as §1
SNB-78 = experiment: Growth inhibition of human SNB78 cells
Summary of the method: (§2)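 NCI 60-human-tumour-line in vitro primary screen. Each compound tested eight separate times over three concentration ranges (upper limits 10⁻⁴, 10⁻⁵ and 10⁻⁶ M), each range as five 10-fold dilutions. GI₅₀ (also TGI and LC₅₀) derived from the concentration-response curves, reported as averaged values per cell line (negative log₁₀).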

SK-MEL-2 = experiment: Growth inhibition of human SK-MEL-2 cells; summary of the method: as §1
LOX IMVI = experiment: Growth inhibition of human LOXIMVI cells; summary of the method: as §1
HCT-116 = experiment: Growth inhibition of human HCT116 cells; summary of the method: as §1
HCT-15 = experiment: Growth inhibition of human HCT15 cells; summary of the method: as §1
SF-268 = experiment: Growth inhibition of human SF268 cells; summary of the method: as §1
KM-20L2 = experiment: Growth inhibition of human KM20L2 cells; summary of the method: as §1
NCI-H23 = experiment: Growth inhibition of human NCI-H23 cells; summary of the method: as §1
SNB-19 = experiment: Growth inhibition of human SNB19 cells; summary of the method: as §1
TK-10 = experiment: Growth inhibition of human TK10 cells; summary of the method: as §2
P388 = experiment: Growth inhibition of mouse P388 cells; settings: read-out: ED50 (the source's name)
NCI-H226 = experiment: Growth inhibition of human NCI-H226 cells; summary of the method: as §1
UACC-257 = experiment: Growth inhibition of human UACC257 cells; summary of the method: as §2
OVCAR-8 = experiment: Growth inhibition of human OVCAR8 cells; summary of the method: as §1
SW-620 = experiment: Growth inhibition of human SW620 cells; summary of the method: as §2
CCRF-CEM = experiment: Growth inhibition of human CCRF-CEM cells; summary of the method: as §1
SK-OV-3 = experiment: Growth inhibition of human SKOV3 cells; summary of the method: as §1
KM12 = experiment: Growth inhibition of human KM12 cells; summary of the method: as §1
[1] = Growth inhibition of human 786-O cells; summary of the method: as §1
RXF 393 = experiment: Growth inhibition of human RXF393 cells; summary of the method: as §1
SN12C = experiment: Growth inhibition of human SN12C cells; summary of the method: as §1
DMS-114 = experiment: Growth inhibition of human DMS114 cells; summary of the method: as §1
IGROV-1 = experiment: Growth inhibition of human IGROV1 cells; summary of the method: as §1
NCI-H522 = experiment: Growth inhibition of human NCI-H522 cells; summary of the method: as §1
SF-295 = experiment: Growth inhibition of human SF295 cells; summary of the method: as §1
K562 = experiment: Growth inhibition of human K562 cells; summary of the method: as §1
[2] = read-out: pLC50 (the source's name) (converted)

Structure (SMILES): O=C1N[C@H]2[C@H](O)[C@H](O)[C@@H](O)C[C@@H]2c2cc3c(cc21)OCO3
- TGI (MOLT-4): 1910 nM
- GI50 (DLD-1): 43.6 nM
- CC50 (DLD-1; [2]): > 100000 nM
- TGI (DLD-1; read-out: pTGI (converted)): 832 nM
- GI50 (CAKI-1): 191 nM
- CC50 (CAKI-1; [2]): > 100000 nM
- TGI (CAKI-1; read-out: pTGI (converted)): 1410 nM
- GI50 (SK-MEL-28): 81.3 nM
- CC50 (SK-MEL-28; [2]): 44700 nM
- TGI (SK-MEL-28; read-out: pTGI (converted)): 646 nM
- GI50 (OVCAR-3): 83.2 nM
- CC50 (OVCAR-3; [2]): 45700 nM
- TGI (OVCAR-3; read-out: pTGI (converted)): 501 nM
- GI50 (SNB-78): 87.1 nM
- CC50 (SNB-78; [2]): 83200 nM
- TGI (SNB-78; read-out: pTGI (converted)): 912 nM
- GI50 (SK-MEL-2): 38 nM
- CC50 (SK-MEL-2; [2]): 5500 nM
- TGI (SK-MEL-2; read-out: pTGI (converted)): 331 nM
- GI50 (LOX IMVI): 33.1 nM
- CC50 (LOX IMVI; [2]): 708 nM
- TGI (LOX IMVI; read-out: pTGI (converted)): 158 nM
- GI50 (HCT-116): 33.1 nM
- CC50 (HCT-116; [2]): 24000 nM
- TGI (HCT-116; read-out: pTGI (converted)): 398 nM
- GI50 (HCT-15): 85.1 nM
- CC50 (HCT-15; [2]): 85100 nM
- TGI (HCT-15; read-out: pTGI (converted)): 1200 nM
- GI50 (SF-268): 70.8 nM
- CC50 (SF-268; [2]): 63100 nM
- TGI (SF-268; read-out: pTGI (converted)): 1510 nM
- GI50 (KM-20L2): 51.3 nM
- CC50 (KM-20L2; [2]): 66100 nM
- TGI (KM-20L2; read-out: pTGI (converted)): 912 nM
- GI50 (NCI-H23): 53.7 nM
- CC50 (NCI-H23; [2]): 6460 nM
- TGI (NCI-H23; read-out: pTGI (converted)): 363 nM
- GI50 (SNB-19): 41.7 nM
- CC50 (SNB-19; [2]): 93300 nM
- TGI (SNB-19; read-out: pTGI (converted)): 1000 nM
- GI50 (TK-10): 251 nM
- CC50 (TK-10; [2]): > 100000 nM
- TGI (TK-10; read-out: pTGI (converted)): 1910 nM
- EC50 (P388): 0.02 µg/mL (≈ 0.0682 µM)
- GI50 (NCI-H226): 151 nM
- CC50 (NCI-H226; [2]): 8710 nM
- TGI (NCI-H226; read-out: pTGI (converted)): 759 nM
- GI50 (UACC-257): 141 nM
- CC50 (UACC-257; [2]): 45700 nM
- TGI (UACC-257; read-out: pTGI (converted)): 1820 nM
- GI50 (OVCAR-8): 70.8 nM
- CC50 (OVCAR-8; [2]): 72400 nM
- TGI (OVCAR-8; read-out: pTGI (converted)): 2290 nM
- GI50 (SW-620): 64.6 nM
- CC50 (SW-620; [2]): > 100000 nM
- TGI (SW-620; read-out: pTGI (converted)): 2400 nM
- GI50 (CCRF-CEM): 34.7 nM
- CC50 (CCRF-CEM; [2]): > 100000 nM
- TGI (CCRF-CEM; read-out: pTGI (converted)): 525 nM
- GI50 (SK-OV-3): 91.2 nM
- CC50 (SK-OV-3; [2]): > 100000 nM
- TGI (SK-OV-3; read-out: pTGI (converted)): 1100 nM
- GI50 (KM12): 46.8 nM
- CC50 (KM12; [2]): 24000 nM
- TGI (KM12; read-out: pTGI (converted)): 912 nM
- GI50 ([1]; 786-0): 110 nM
- CC50 ([1]; 786-0, read-out: pLC50 (the source's name) (converted)): 57500 nM
- TGI ([1]; 786-0, read-out: pTGI (converted)): 2090 nM
- GI50 (RXF 393): 72.4 nM
- CC50 (RXF 393; [2]): 2510 nM
- TGI (RXF 393; read-out: pTGI (converted)): 417 nM
- GI50 (SN12C): 141 nM
- CC50 (SN12C; [2]): 18200 nM
- TGI (SN12C; read-out: pTGI (converted)): 1820 nM
- GI50 (DMS-114): 50.1 nM
- CC50 (DMS-114; [2]): 14100 nM
- TGI (DMS-114; read-out: pTGI (converted)): 513 nM
- GI50 (IGROV-1): 141 nM
- CC50 (IGROV-1; [2]): 67600 nM
- TGI (IGROV-1; read-out: pTGI (converted)): 1100 nM
- GI50 (NCI-H522): 37.1 nM
- CC50 (NCI-H522; [2]): 3800 nM
- TGI (NCI-H522; read-out: pTGI (converted)): 240 nM
- GI50 (SF-295): 141 nM
- CC50 (SF-295; [2]): 41700 nM
- TGI (SF-295; read-out: pTGI (converted)): 912 nM
- GI50 (K562): 46.8 nM
- CC50 (K562; [2]): > 100000 nM
- TGI (K562; read-out: pTGI (converted)): 1100 nM

— ChEMBL document CHEMBL1147379, “Antineoplastic agents, 256. Cell growth inhibitory isocarbostyrils from Hymenocallis” (1993)
